Results: ChEMBL document CHEMBL2440094, “Thiazolidinone-peptide hybrids as dengue virus protease inhibitors with antiviral activity in cell culture” (J Med Chem, 2013)
Active and inactive are the calls of the source. No cut-off for these calls is given here.

How the values were obtained:
[1] = Inhibition of Dengue virus NS2B-NS3 protease expressed in Escherichia coli BL 21 (DE3) using Abz-Nle-Lys-Arg-Arg-Ser-3-(NO2)Tyr as substrate assessed as enzyme-inhibitor complex by Cornish-Bowden plot analysis; details: in the assay text read “Dixon plot” for “Cornish-Bowden plot”
Procedure, shortened: (§1)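 DEN2 NS2B–NS3 FRET assay run at inhibitor 0–6 μM (prior-series compounds 5–50 μM) and substrate 50, 100, 150 and 200 μM, in triplicate, with inner-filter correction. Ki from Dixon plots (1/v vs [I]) and Ki′ from Cornish-Bowden plots (S/v vs [I]). Inhibition mode assigned from these plots.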

[2] = Inhibition of Dengue virus NS2B-NS3 protease expressed in Escherichia coli BL 21 (DE3) using Abz-Nle-Lys-Arg-Arg-Ser-3-(NO2)Tyr as substrate after 15 mins
[3] = Inhibition of Dengue virus NS2B-NS3 protease expressed in Escherichia coli BL 21 (DE3) using Abz-Nle-Lys-Arg-Arg-Ser-3-(NO2)Tyr as substrate assessed as enzyme-substrate-inhibitor complex by Cornish-Bowden plot analysis; procedure, shortened: as §1
[4] = target: Prothrombin (Homo sapiens) (UniProt P00734); assay: Inhibition of thrombin (unknown origin) using Boc-Val-Pro-Arg-AMC as substrate at 25 uM after 10 mins by continuous fluorimetric assay
Procedure, shortened: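 Thrombin (10 nM) preincubated 15 min with inhibitor (25 μM final) in 50 mM Tris-HCl pH 7.5, 150 mM NaCl, 0.05% Tween 20. Boc-Val-Pro-Arg-AMC then added to 50 μM (Km 16 μM). Fluorescence (ex 355 nm, em 460 nm) followed for 10 min as slope. Triplicate; percent inhibition versus no-inhibitor control.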

[5] = system: Huh-7; assay: Cytotoxicity against human HuH7 cells at >100 uM after 48 hrs by firefly reporter assay; format: cell-based; details: huh-7, 48 h
Procedure, shortened: (§2)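 Uninfected Huh-7 cells stably expressing firefly luciferase, seeded 5000/well and incubated overnight at 37 °C. Compound added at 1.56–50 μM, plus 100, 200 and 400 μM, then incubated as for infected cells (further 48 h after the 4 h point). Firefly luminescence read with 70 μM luciferin and 2 mM ATP. Mean of three wells as percent of DMSO control.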

[6] = system: West Nile virus; assay: Inhibition of West Nile virus NS2B-NS3 protease expressed in Escherichia coli BL 21 (DE3) using Abz-Gly-Leu-Lys-Arg-Gly-Gly-3-(NO2)Tyr as substrate at 50 uM after 15 mins
[7] = Permeability of the compound by PAMPA; format: ADME; details: read-out: permeability
Procedure, shortened: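 PAMPA with precoated trilayer lipid/oil/lipid membranes, donor wells holding 200 μM compound in PBS pH 7.4 (2% DMSO final), in triplicate. Incubated 5 h at room temperature. Donor and acceptor concentrations determined by UV plate reader or HPLC-UV against calibration curves. Pe and mass retention R calculated.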

[8] = system: Dengue virus; assay: Inhibition of Dengue virus NS2B-NS3 protease expressed in Escherichia coli BL 21 (DE3) using Abz-Nle-Lys-Arg-Arg-Ser-3-(NO2)Tyr as substrate at 50 uM after 15 mins
[9] = system: Dengue virus; assay: Mixed type inhibition of Dengue virus NS2B-NS3 protease expressed in Escherichia coli BL 21 (DE3) using Abz-Nle-Lys-Arg-Arg-Ser-3-(NO2)Tyr as substrate by Cornish-Bowden plot analysis; procedure, shortened: as §1
[10] = system: dengue virus type 2; assay: Antiviral activity against Dengue virus 2 infected in human Huh-7 cells assessed as inhibition of viral replication after 48 hrs by luciferase reporter gene assay; format: functional, organism-based; details: Huh-7, 48 h
Procedure, shortened: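 Huh-7 cells seeded 5000/well, incubated overnight at 37 °C, then given compound (1.56–50 μM final, 2-fold series in DMEM with 10% FCS). Dengue 2 renilla luciferase reporter virus (MOI 10) added 4 h later. After 48 h at 37 °C, cells lysed and renilla luminescence read with coelenterazine. At least four wells per concentration, expressed relative to DMSO control. EC50 by nonlinear regression.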

[11] = system: Huh-7; assay: Cytotoxicity against human HuH7 cells at <50 uM after 48 hrs by firefly reporter assay; format: cell-based; details: huh-7, 48 h; procedure, shortened: as §2
[12] = system: dengue virus type 2; assay: Antiviral activity against Dengue virus 2 infected in human Huh-7 cells assessed as inhibition of virus-induced plaque formation at 50 uM after 48; format: functional, organism-based
Procedure, shortened: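 Huh-7 cells seeded in 12-well plates and pretreated with compound (50 μM) for 4 h. Infected for 1 h with dengue reporter virus (MOI 5) in the presence of compound, then medium replaced with compound-containing DMEM. Supernatant harvested at 48 h and filtered. Titer determined by plaque assay on Vero cells. Mean ± SD of three independent experiments.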

[13] = system: Dengue virus; assay: Mixed/noncompetitive type inhibition of Dengue virus NS2B-NS3 protease expressed in Escherichia coli BL 21 (DE3) using Abz-Nle-Lys-Arg-Arg-Ser-3-(NO2)Tyr as substrate by Cornish-Bowden plot analysis; procedure, shortened: as §1
[14] = system: Dengue virus; assay: Displacement of aprotinin from Dengue virus NS2B-NS3 protease expressed in Escherichia coli BL 21 (DE3) by tryptophan fluorescence quenching assay
Procedure, shortened: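 Tryptophan quenching assay: DEN protease (4 μM) incubated with inhibitor at 0–50 μM, and also with inhibitor (50 μM) plus aprotinin (10 μM). Enzyme and aprotinin autofluorescence measured as negative control. Fluorescence read at ex 280 nm, em 330 nm; triplicate.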

[15] = system: Dengue virus; assay: Competitive inhibition of Dengue virus NS2B-NS3 protease expressed in Escherichia coli BL 21 (DE3) using Abz-Nle-Lys-Arg-Arg-Ser-3-(NO2)Tyr as substrate by Cornish-Bowden plot analysis; procedure, shortened: as §1
[16] = system: Dengue virus; assay: Uncompetitive inhibition of Dengue virus NS2B-NS3 protease expressed in Escherichia coli BL 21 (DE3) using Abz-Nle-Lys-Arg-Arg-Ser-3-(NO2)Tyr as substrate by Cornish-Bowden plot analysis; procedure, shortened: as §1
[17] = system: Huh-7; assay: Cytotoxicity against human HuH7 cells at 50 uM after 48 hrs by firefly reporter assay; format: cell-based; details: huh-7, 48 h; procedure, shortened: as §2
[18] = Solubility of the compound in PBS buffer; format: physicochemical

SMILES | Ki [1] [µM] | IC50 [2] [µM] | Ki [3] [µM] | inhibition [4] [%] | Activity [5] | inhibition [6] [%] | Papp [7] [×10⁻⁶ cm/s] | inhibition [8] [%] | inhibition [9] | EC50 [10] [µM] | Activity [11] | inhibition [12] | inhibition [13] | inhibition [14] | inhibition [15] | inhibition [16] | Activity [17] | solubility [18]
CCCC[C@H](NC(=O)[C@H](CCCCN)NC(=O)[C@H](CCCNC(=N)N)NC(=O)c1ccc(/C=C2\SC(=S)N(C3CCCCC3)C2=O)cc1)C(N)=O | 9.3 | 6.1 | 4.4 | 14.2 | Toxic | 96.9 | 1.82 | 99.2 | Active | 16.7 | Non-toxic | Active | – | – | – | – | – | –
CCCC[C@H](NC(=O)[C@H](CCCCN)NC(=O)[C@H](CCCNC(=N)N)NC(=O)c1ccc(/C=C2\SC(=S)N(Cc3ccc(OC)cc3)C2=O)cc1)C(N)=O | 7.8 | 7.9 | 8.3 | 15 | – | 99 | 0.6 | 99.6 | – | 37.3 | – | – | Active | – | – | – | – | –
CCCC[C@H](NC(=O)[C@H](CCCCN)NC(=O)[C@H](CCCNC(=N)N)NC(=O)c1ccc(/C=C2\SC(=O)N(Cc3ccccc3)C2=O)cc1)C(N)=O | 1.7 | 2.9 | > 10 | 17.3 | – | 57.9 | – | 98.6 | – | > 50 | Non-toxic | – | – | Dose-dependent effect | Active | – | – | –
CCCC[C@H](NC(=O)[C@H](CCCCN)NC(=O)[C@H](CCCNC(=N)N)NC(=O)c1ccc(/C=C2\SC(=O)N(CCc3ccccc3)C2=O)cc1)C(N)=O | 1.8 | 3.5 | > 10 | 15.3 | – | 57.8 | 0.82 | 96.8 | – | 37.2 | Non-toxic | – | – | Dose-dependent effect | Active | – | – | –
CCCC[C@H](NC(=O)[C@H](CCCCN)NC(=O)[C@H](CCCNC(=N)N)NC(=O)c1ccc(/C=C2\SC(=S)N(Cc3ccccc3)C2=O)cc1)C(N)=O | 8.8 | 10.9 | 5.5 | 13.1 | – | 92.4 | – | 99.3 | – | – | – | – | Active | – | – | – | – | –
CCCC[C@H](NC(=O)[C@H](CCCCN)NC(=O)[C@H](CCCNC(=N)N)NC(=O)c1ccc(/C=C2\SC(=S)N(Cc3ccc(F)cc3)C2=O)cc1)C(N)=O | > 10 | > 10 | 7.9 | 9.6 | – | 97.9 | – | 99.4 | – | – | – | – | – | – | – | Active | – | –
CCCC[C@H](NC(=O)[C@H](CCCCN)NC(=O)[C@H](CCCNC(=N)N)NC(=O)c1ccc(/C=C2\SC(=S)N(Cc3ccc(C)cc3)C2=O)cc1)C(N)=O | 6.2 | 7.5 | 7.6 | 10.9 | – | 96.3 | – | 99.1 | – | – | – | – | Active | – | – | – | – | –
CCCCC(C(=O)OC)N1C(=O)/C(=C/c2ccc(C(=O)N[C@@H](CCCNC(=N)N)C(=O)N[C@@H](CCCCN)C(=O)N[C@@H](CCCC)C(N)=O)cc2)SC1=S (some centres undefined) | > 10 | 11.6 | 5.3 | 9 | – | 94.2 | 0.87 | 101 | – | 48.8 | – | – | – | – | – | Active | – | –
CCCC[C@H](NC(=O)[C@H](CCCCN)NC(=O)[C@H](CCCNC(=N)N)NC(=O)c1ccc(/C=C2\SC(=S)N(Cc3ccc(Cl)cc3)C2=O)cc1)C(N)=O | > 10 | > 10 | 8.6 | 13.3 | – | 100 | – | 100 | – | 31.5 | Non-toxic | Active | – | – | – | Active | Toxic | Insoluble
CCCC[C@H](NC(=O)[C@H](CCCCN)NC(=O)[C@H](CCCNC(=N)N)NC(=O)c1ccc(/C=C2\SC(=S)N(CCc3ccccc3)C2=O)cc1)C(N)=O | 13.6 | 7.7 | 5.1 | 6.2 | – | 98.3 | – | 99.6 | Active | 25.6 | Non-toxic | – | – | – | – | – | – | Insoluble
